Results published in ChEMBL document CHEMBL1914423, “New imidazo[2,1-b]thiazole derivatives: synthesis, in vitro anticancer evaluation, and in silico studies” (Eur J Med Chem, 2011).

Tests used:
Type in all cases: functional
MDA-MB-468 = assay: Anticancer activity against human MDA-MB-468 cells assessed as cell growth at 10^-5 M after 48 hrs by SRB assay; details: MDA-MB-468, 48 h, read-out: Activity
MCF7 = assay: Anticancer activity against human MCF7 cells assessed as cell growth at 10^-5 M after 48 hrs by SRB assay; details: MCF7, 48 h, read-out: Activity
Method in brief: (§1)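 NCI-60 single-dose screen at one concentration. Cells grown in RPMI 1640 with 5% FBS and 2 mM L-glutamine, plated at 5000–40,000 cells/well, and pre-incubated 24 h at 37 °C in 5% CO2 before DMSO-dissolved drug was added. Cells fixed with TCA, SRB-stained, absorbance read at 515 nm. Percent growth calculated against time-zero and untreated control plates.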

SK-MEL-5 = assay: Anticancer activity against human SK-MEL-5 cells assessed as cell growth at 10^-5 M after 48 hrs by SRB assay; details: SK-MEL-5, 48 h, read-out: Activity
SK-OV-3 = assay: Anticancer activity against human SKOV3 cells assessed as cell growth at 10^-5 M after 48 hrs by SRB assay; details: SK-OV-3, 48 h, read-out: Activity
NCI-H322M = assay: Anticancer activity against human NCI-H322M cells assessed as cell growth at 10^-5 M after 48 hrs by SRB assay; details: read-out: Activity
SN12C = assay: Anticancer activity against human SN12C cells assessed as cell growth at 10^-5 M after 48 hrs by SRB assay; details: read-out: Activity
Malme-3M = assay: Anticancer activity against human MALME-3M cells assessed as cell growth at 10^-5 M after 48 hrs by SRB assay; details: read-out: Activity; method in brief: as §1
T47D = assay: Anticancer activity against human T47D cells assessed as cell growth at 10^-5 M after 48 hrs by SRB assay; details: read-out: Activity
Method in brief: (§2)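 NCI-60 single-dose screen: cells in RPMI 1640 with 5% FBS and 2 mM L-glutamine, plated at 5000–40,000 cells/well by doubling time, and preincubated 24 h at 37 °C. Compound given at one concentration from DMSO stock. Cells TCA-fixed and SRB-stained, absorbance at 515 nm. Percent growth relative to time-zero and untreated controls; inhibition % = 100 − growth %.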

786-0 = assay: Anticancer activity against human 786-0 cells assessed as cell growth at 10^-5 M after 48 hrs by SRB assay; details: 786-0, 48 h, read-out: Activity; method in brief: as §1
RPMI-8226 = assay: Anticancer activity against human RPMI8226 cells assessed as cell growth at 10^-5 M after 48 hrs by SRB assay; details: RPMI-8226, 48 h, read-out: Activity
K562 = assay: Anticancer activity against human K562 cells assessed as cell growth at 10^-5 M after 48 hrs by SRB assay; details: K562, 48 h, read-out: Activity; method in brief: as §1
HOP-92 = assay: Anticancer activity against human HOP92 cells assessed as cell growth at 10^-5 M after 48 hrs by SRB assay; details: HOP-92, 48 h, read-out: Activity; method in brief: as §1
OVCAR-3 = assay: Anticancer activity against human OVCAR3 cells assessed as cell growth at 10^-5 M after 48 hrs by SRB assay; details: OVCAR-3, 48 h, read-out: Activity
NCI-H522 = assay: Anticancer activity against human NCI-H522 cells assessed as cell growth at 10^-5 M after 48 hrs by SRB assay; details: NCI-H522, 48 h, read-out: Activity
OVCAR-8 = assay: Anticancer activity against human OVCAR8 cells assessed as cell growth at 10^-5 M after 48 hrs by SRB assay; details: OVCAR-8, 48 h, read-out: Activity
SF-295 = assay: Anticancer activity against human SF295 cells assessed as cell growth at 10^-5 M after 48 hrs by SRB assay; details: SF-295, 48 h, read-out: Activity
KM12 = assay: Anticancer activity against human KM12 cells assessed as cell growth at 10^-5 M after 48 hrs by SRB assay; details: KM12, 48 h, read-out: Activity; method in brief: as §1
UO-31 = assay: Anticancer activity against human UO31 cells assessed as cell growth at 10^-5 M after 48 hrs by SRB assay; details: UO-31, 48 h, read-out: Activity; method in brief: as §2
PC-3 = assay: Anticancer activity against human PC3 cells assessed as cell growth at 10^-5 M after 48 hrs by SRB assay; details: PC-3, 48 h, read-out: Activity
ACHN = assay: Anticancer activity against human ACHN cells assessed as cell growth at 10^-5 M after 48 hrs by SRB assay; details: read-out: Activity; method in brief: as §1
MOLT-4 = assay: Anticancer activity against human MOLT4 cells assessed as cell growth at 10^-5 M after 48 hrs by SRB assay; details: MOLT-4, 48 h, read-out: Activity
NCI-H23 = assay: Anticancer activity against human NCI-H23 cells assessed as cell growth at 10^-5 M after 48 hrs by SRB assay; details: NCI-H23, 48 h, read-out: Activity
M14 = assay: Anticancer activity against human M14 cells assessed as cell growth at 10^-5 M after 48 hrs by SRB assay; details: M14, 48 h, read-out: Activity; method in brief: as §1
IGROV-1 = assay: Anticancer activity against human IGROV1 cells assessed as cell growth at 10^-5 M after 48 hrs by SRB assay; details: IGROV-1, 48 h, read-out: Activity; method in brief: as §1
NCI-H226 = assay: Anticancer activity against human NCI-H226 cells assessed as cell growth at 10^-5 M after 48 hrs by SRB assay; details: NCI-H226, 48 h, read-out: Activity
NCI-H460 = assay: Anticancer activity against human NCI-H460 cells assessed as cell growth at 10^-5 M after 48 hrs by SRB assay; details: NCI-H460, 48 h, read-out: Activity
CCRF-CEM = assay: Anticancer activity against human CCRF-CEM cells assessed as cell growth at 10^-5 M after 48 hrs by SRB assay; details: read-out: Activity; method in brief: as §1
SK-MEL-28 = assay: Anticancer activity against human SK-MEL-28 cells assessed as cell growth at 10^-5 M after 48 hrs by SRB assay; details: SK-MEL-28, 48 h, read-out: Activity
U-251 = assay: Anticancer activity against human U251 cells assessed as cell growth at 10^-5 M after 48 hrs by SRB assay; details: U-251, 48 h, read-out: Activity; method in brief: as §2
MDA-MB-231 = assay: Anticancer activity against human MDA-MB-231 cells assessed as cell growth at 10^-5 M after 48 hrs by SRB assay; details: MDA-MB-231, 48 h, read-out: Activity; method in brief: as §1
HCT-15 = assay: Anticancer activity against human HCT15 cells assessed as cell growth at 10^-5 M after 48 hrs by SRB assay; details: HCT-15, 48 h, read-out: Activity; method in brief: as §1
HCT-116 = assay: Anticancer activity against human HCT116 cells assessed as cell growth at 10^-5 M after 48 hrs by SRB assay; details: HCT-116, 48 h, read-out: Activity; method in brief: as §1

| Compound | growth at 10 µM (MDA-MB-468) [%] | growth at 10 µM (MCF7) [%] | growth at 10 µM (SK-MEL-5) [%] | growth at 10 µM (SK-OV-3) [%] | growth at 10 µM (NCI-H322M) [%] | growth at 10 µM (SN12C) [%] | growth at 10 µM (Malme-3M) [%] | growth at 10 µM (T47D) [%] | growth at 10 µM (786-0) [%] | growth at 10 µM (RPMI-8226) [%] | growth at 10 µM (K562) [%] | growth at 10 µM (HOP-92) [%] | growth at 10 µM (OVCAR-3) [%] | growth at 10 µM (NCI-H522) [%] | growth at 10 µM (OVCAR-8) [%] | growth at 10 µM (SF-295) [%] | growth at 10 µM (KM12) [%] | growth at 10 µM (UO-31) [%] | growth at 10 µM (PC-3) [%] | growth at 10 µM (ACHN) [%] | further results |
| --- | --- | --- | --- | --- | --- | --- | --- | --- | --- | --- | --- | --- | --- | --- | --- | --- | --- | --- | --- | --- | --- |
| O=C(NCCNc1nccc(-c2c(-c3cccc(O)c3)nc3sccn23)n1)Nc1ccccc1 | 51.1 | 93.8 | 69.3 | 92.3 | 113 | 64.3 | 36.1 | 74.1 | 100 | 58.3 | 70.6 | 90.2 | 112 | 57 | 68.1 | 99.5 | 68.8 | 86.6 | 86.6 | 85.3 | growth at 10 µM (MOLT-4): 65.5%; growth at 10 µM (NCI-H23): 114%; growth at 10 µM (M14): 24%; growth at 10 µM (IGROV-1): 99.9%; growth at 10 µM (NCI-H226): 105%; growth at 10 µM (NCI-H460): 102%; growth at 10 µM (CCRF-CEM): 46%; growth at 10 µM (SK-MEL-28): 57.4%; growth at 10 µM (U-251): 108%; growth at 10 µM (MDA-MB-231): 85.9%; growth at 10 µM (HCT-15): 92.7%; growth at 10 µM (HCT-116): 67.5% |
| COc1cccc(-c2nc3sccn3c2-c2ccnc(NCCNC(=O)c3ccccc3O)n2)c1 | 102 | 88.5 | 48.6 | 90 | 95.6 | 86 | 57.5 | 60.1 | 91 | 26 | 59.4 | 75.5 | 75 | 61.7 | 55.2 | 101 | 77.2 | 48.6 | 62.8 | 62 | growth at 10 µM (MOLT-4): 59.1%; growth at 10 µM (NCI-H23): 93.4%; growth at 10 µM (M14): 46.9%; growth at 10 µM (IGROV-1): 60.9%; growth at 10 µM (NCI-H226): 97.7%; growth at 10 µM (NCI-H460): 92.1%; growth at 10 µM (CCRF-CEM): 34.7%; growth at 10 µM (SK-MEL-28): 77.1%; growth at 10 µM (U-251): 103%; growth at 10 µM (MDA-MB-231): 89.4%; growth at 10 µM (HCT-15): 66.1%; growth at 10 µM (HCT-116): 69.7% |
| COc1cccc(-c2nc3sccn3c2-c2ccnc(NCCNC(=O)c3ccccc3)n2)c1 | 79.4 | 81.7 | 55.3 | 88.5 | 110 | 84.3 | 26.7 | 61.9 | 78.4 | 41.6 | 67.5 | 77.8 | 89.2 | 61.8 | 62.5 | 85.4 | 87.8 | 53.8 | 79.7 | 65.8 | growth at 10 µM (MOLT-4): 53.4%; growth at 10 µM (NCI-H23): 87.3%; growth at 10 µM (M14): 40.1%; growth at 10 µM (IGROV-1): 69.2%; growth at 10 µM (NCI-H226): 79.3%; growth at 10 µM (NCI-H460): 84.9%; growth at 10 µM (CCRF-CEM): 52.5%; growth at 10 µM (SK-MEL-28): 64.2%; growth at 10 µM (U-251): 102%; growth at 10 µM (MDA-MB-231): 83.5%; growth at 10 µM (HCT-15): 81.9%; growth at 10 µM (HCT-116): 81.8% |
| COc1cccc(-c2nc3sccn3c2-c2ccnc(NCCNC(=O)c3ccc(N4CCOCC4)c(C(F)(F)F)c3)n2)c1 | 90.5 | 90.9 | 57.2 | 82.8 | 101 | 91.7 | 78.4 | 67 | 71.5 | 39 | 32.6 | 85.1 | 93.8 | 60.6 | 62.4 | 69.2 | 76.2 | 58.2 | 60.8 | 70.6 | growth at 10 µM (MOLT-4): 50.8%; growth at 10 µM (NCI-H23): 102%; growth at 10 µM (M14): 62.1%; growth at 10 µM (IGROV-1): 68.6%; growth at 10 µM (NCI-H226): 85.4%; growth at 10 µM (NCI-H460): 77.7%; growth at 10 µM (CCRF-CEM): 54.6%; growth at 10 µM (SK-MEL-28): 89.5%; growth at 10 µM (U-251): 87.2%; growth at 10 µM (MDA-MB-231): 94.2%; growth at 10 µM (HCT-15): 66.6%; growth at 10 µM (HCT-116): 82.6% |
